# Source: article PMC11359639 (ACS Omega, 2024)
# Entries after “also recorded” stand apart in the source; their conditions may differ.
# Experiments:
# TNF-α [1] = test: TNF-α level in supernatant of LPS-induced RAW264.7 cells; assay type: cell-based; settings: RAW264.7 cells supernatant, LPS 1 μg/mL, 1 μM, 48 h
# In short: (§1)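 RAW264.7 cells were allowed to attach, then the medium was replaced with 1 μg/mL LPS plus test compound at final concentrations of 1, 10 and 100 μM, with DMSO used for solubilisation where needed. […] After 48 h culture, the supernatant was assayed for IL-1β, IL-6 and TNF-α. Values are means of three independent experiments, mean ± SD, compared by one-way ANOVA.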
# IL-1β = IL-1β level in supernatant of LPS-induced RAW264.7 cells; assay type: cell-based; settings: RAW264.7 cells supernatant, LPS 1 μg/mL, 1 μM, 48 h
# In short: as §1
# IL-6 [2] = test: IL-6 level in supernatant of LPS-induced RAW264.7 cells; assay type: cell-based; settings: RAW264.7 cells supernatant, LPS 1 μg/mL, 1 μM, 48 h
# In short: as §1
# [3] = system: CIA (collagen-induced arthritis) model; test: Rat CIA; assay type: in vivo; settings: for paw volume of rats: CIA rats, 15 days
# IL-6 [4] = test: Rat CIA model, serum IL-6 concentration; assay type: in vivo; settings: CIA rats, 50 and 100 (mg/kg)/day oral, compared with model group
# TNF-α [5] = test: Rat CIA model, serum TNF-α concentration; assay type: in vivo; settings: CIA rats, 50 and 100 (mg/kg)/day oral, compared with model group
# TLR4 [6] = test: TLR4 protein expression in RAW264.7 cells by immunofluorescence; assay type: cell-based; settings: LPS-induced RAW264.7 cells, 1 μM, 24 h, vs model group
# In short: (§2)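 They were PBS-washed, fixed in 4% fixative for 45 min, permeabilised with 0.25% Triton for 15 min and blocked with 5% BSA for 10 min. Staining used rabbit anti-mouse TLR4 or TNF-α (1:100, 4 °C overnight), FITC anti-rabbit (1:400, 37 °C, 30 min) and DAPI. Mean cell fluorescence was read by confocal microscopy.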
# TNF-α [7] = test: TNF-α protein expression in RAW264.7 cells by immunofluorescence; assay type: cell-based; settings: LPS-induced RAW264.7 cells, 1 μM, 24 h, vs model group
# In short: as §2
# NF-κB [8] = test: NF-κB protein expression in RAW264.7 cells by immunofluorescence; assay type: cell-based; settings: LPS-induced RAW264.7 cells, 1 μM, 24 h, vs model group
# TLR4 [9] = test: TLR4 protein expression in RAW264.7 cells by Western blot; assay type: cell-based; settings: LPS-induced RAW264.7 cells, 1 μM, 24 h, vs model group
# In short: (§3)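 Lysis was in RIPA containing 1% PMSF on ice for 3–4 h, followed by centrifugation at 12000 rpm for 15 min. Supernatants were stored at −80 °C, and TLR4 and TNF-α protein were detected by Western blot.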
# TNF-α [10] = test: TNF-α protein expression in RAW264.7 cells by Western blot; assay type: cell-based; settings: LPS-induced RAW264.7 cells, 1 μM, 24 h, vs model group
# In short: as §3
# NF-κB [11] = test: NF-κB protein expression in RAW264.7 cells by Western blot; assay type: cell-based; settings: LPS-induced RAW264.7 cells, 1 μM, 24 h, vs model group
# TLR4 [12] = test: TLR4 mRNA expression in RAW264.7 cells by RT-PCR; assay type: cell-based; settings: LPS-induced RAW264.7 cells, 1 μM, 24 h, vs model group
# TNF-α [13] = test: TNF-α mRNA expression in RAW264.7 cells by RT-PCR; assay type: cell-based; settings: LPS-induced RAW264.7 cells, 1 μM, 24 h, vs model group
# NF-κB [14] = test: NF-κB mRNA expression in RAW264.7 cells by RT-PCR; assay type: cell-based; settings: LPS-induced RAW264.7 cells, 1 μM, 24 h, vs model group
# [15] = Pharmacokinetics in Sprague-Dawley rats; assay type: in vivo, rat; settings: for maximum concentration: SD rats; for half-life: male, Sprague-Dawley, rat, plasma
# In short: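 Male SD rats (6–8 weeks) received test compound in 10% DMSO + 10% Solutol HS15 + 80% (20% HP-β-CD saline), either 20 mg/kg via foot dorsal vein or 100 mg/kg by oral gavage. Samples were kept on wet ice and spun at 2000g for 5 min at 4 °C within 15 min. Plasma was analysed by LC-MS/MS.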
compound,measurement,setting,value
"CC(=O)CC(=O)C1CCCC1=O (stereo not drawn) [Compound 3a, 1-(2-Oxocyclopentyl)butane-1,3-dione]",Inflammatory factor TNF-α,TNF-α [1],520.6 ± 54.6 pg/L
same,Inflammatory factor IL-1β,IL-1β,512.0 ± 85.0 pg/L
same,Inflammatory factor IL-6,IL-6 [2],196.2 ± 14.3 pg/L
"COC(=O)C1CCC(C(=O)CC(C)=O)C1=O (stereo not drawn) [Compound 3g, Methyl 2-oxo-3-(3-oxobutanoyl)cyclopentane-1-carboxylate]",Inflammatory factor TNF-α,TNF-α [1],339.8 ± 49.2 pg/L
same,Inflammatory factor IL-1β,IL-1β,408.2 ± 69.1 pg/L
same,Inflammatory factor IL-6,IL-6 [2],170.3 ± 25.3 pg/L
"CCOC(=O)C1CCC(C(=O)CC(C)=O)C1=O (stereo not drawn) [Compound 3h, Ethyl 2-oxo-3-(3-oxobutanoyl)cyclopentane-1-carboxylate]",Inflammatory factor TNF-α,TNF-α [1],524.7 ± 48.5 pg/L
same,Inflammatory factor IL-1β,IL-1β,506.0 ± 65.1 pg/L
same,Inflammatory factor IL-6,IL-6 [2],197.4 ± 21.3 pg/L
"CC(=O)CC(=O)C1CCC(C(C)=O)C1=O (stereo not drawn) [Compound 3i, 1-(3-Acetyl-2-oxocyclopentyl)butane-1,3-dione]",Inflammatory factor TNF-α,TNF-α [1],424.5 ± 87.6 pg/L
same,Inflammatory factor IL-1β,IL-1β,558.4 ± 66.9 pg/L
same,Inflammatory factor IL-6,IL-6 [2],205.2 ± 25.9 pg/L
"CCCCCC1C(=O)C(C(=O)CC(C)=O)CC1CC(=O)OC (stereo not drawn) [Compound 3j, Methyl 2-(3-oxo-4-(3-oxobutanoyl)-2-pentylcyclopentyl)acetate]",Inflammatory factor TNF-α,TNF-α [1],400.6 ± 60.2 pg/L
same,Inflammatory factor IL-1β,IL-1β,488.8 ± 66.1 pg/L
same,Inflammatory factor IL-6,IL-6 [2],163.8 ± 25.9 pg/L
"CC(=O)CC(=O)C1CC(C)C(=O)C1=O (stereo not drawn) [Compound 3k, 3-Methyl-5-(3-oxobutanoyl) cyclopentane-1,2-dione]",Inflammatory factor TNF-α,TNF-α [1],217.8 ± 20.3 pg/L
same,Inflammatory factor IL-1β,IL-1β,278.6 ± 58.1 pg/L
same,Inflammatory factor IL-6,IL-6 [2],96.6 ± 9.8 pg/L
same,paw volume of rats,[3]; high dose 100 (mg/kg)/day oral,basically unchanged
same,paw volume of rats,[3]; low dose 50 (mg/kg)/day oral,basically unchanged
same,effect in collagen-induced arthritis model compared with methotrexate,[3]; administered orally,effects similar to those of methotrexate; also recorded: effect similar to that of the positive control group methotrexate
same,serum IL-6 concentration,IL-6 [4],decreased significantly and reached the normal level
same,serum TNF-α concentration,TNF-α [5],decreased significantly and reached the normal level
same,expression of TLR4 protein (immunofluorescence),TLR4 [6],significantly down-regulated
same,expression of TNF-α protein (immunofluorescence),TNF-α [7],significantly down-regulated
same,expression of NF-κB protein (immunofluorescence),NF-κB [8],significantly down-regulated
same,expression of TLR4 protein (Western blot),TLR4 [9],significantly down-regulated
same,expression of TNF-α protein (Western blot),TNF-α [10],significantly down-regulated
same,expression of NF-κB protein (Western blot),NF-κB [11],significantly down-regulated
same,expression of TLR4 gene (RT-PCR),TLR4 [12],significant down-regulated
same,expression of TNF-α gene (RT-PCR),TNF-α [13],significant down-regulated
same,expression of NF-κB gene (RT-PCR),NF-κB [14],significant down-regulated
same,maximum concentration,[15]; intravenous dose 20 mg/kg,1603 ng/mL
same,maximum concentration,[15]; oral dose 100 mg/kg,2014 ng/mL
same,half-life,"[15]; iv, 20 mg/kg",30 to 60 min
same,half-life,"[15]; po, 100 mg/kg",30 to 60 min
"CN(Cc1cnc2nc(N)nc(N)c2n1)c1ccc(C(=O)N[C@@H](CCC(=O)O)C(=O)O)cc1 [methotrexate, reference compound]",Inflammatory factor TNF-α,TNF-α [1],236.8 ± 18.7 pg/L
same,Inflammatory factor IL-1β,IL-1β,337.6 ± 47.8 pg/L
same,Inflammatory factor IL-6,IL-6 [2],114.1 ± 2.8 pg/L
same,expression of TLR4 protein (immunofluorescence),TLR4 [6],significantly down-regulated
same,expression of TNF-α protein (immunofluorescence),TNF-α [7],significantly down-regulated
same,expression of TLR4 protein (Western blot),TLR4 [9],significantly down-regulated
same,expression of TNF-α protein (Western blot),TNF-α [10],significantly down-regulated
same,expression of TLR4 gene (RT-PCR),TLR4 [12],significantly down-regulated
same,expression of TNF-α gene (RT-PCR),TNF-α [13],significantly down-regulated
